# Results as given in ChEMBL document CHEMBL2176871, “Development of ligands at γ-aminobutyrric acid type A (GABAA) receptor subtype as new agents for pain relief” (Bioorg Med Chem, 2011).
# Activity calls are given as the source filed them.
# Key:
# Bos taurus = organism: Bos taurus; assay: Displacement of [3H]Ro151788 from GABA(A)/BzR in bovine cerebral cortex membrane at 10 uM; assay type: cell membranes
# In short: (§1)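 Bovine cerebral cortex membranes in 50 mM Tris-citrate pH 7.4; [3H]flumazenil displacement. Compounds first tested at a fixed 10 µM; Ki determined only when inhibition exceeded 80%, using at least six concentrations. Five experiments run in triplicate; IC50 obtained by iterative curve fitting and converted to Ki with the Cheng–Prusoff equation.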
# [1] = Displacement of [3H]Ro151788 from GABA(A)/BzR in bovine cerebral cortex membrane; assay type: cell membranes, Bos taurus; in short: as §1
# Rattus norvegicus [2] = assay: Antinociceptive activity in Sprague-Dawley rat mononeuropathy pain model assessed as increase in injured paw pressure at 30 mg/kg, po after 45 mins by paw pressure test relative to non-treated control; assay type: functional
# In short: (§2)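 Chronic constriction injury: loose ligatures placed on the common sciatic nerve under chloral hydrate; contralateral sham dissection. Tested 14 days after surgery. Paw pressure applied at 32 g/s; threshold taken as the force causing the first struggle; cut-off 250 g; pretest outliers (<40 g or >75 g) excluded. Oral dosing in 10 ml/kg; read at 15, 30 and 45 min; compared with a CMC-treated group.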
# Rattus norvegicus [3] = assay: Antinociceptive activity in Sprague-Dawley rat mononeuropathy pain model assessed as increase in injured paw pressure at 30 mg/kg, po after 30 mins by paw pressure test relative to non-treated control; assay type: functional; in short: as §2
# Rattus norvegicus [4] = assay: Antinociceptive activity in Sprague-Dawley rat mononeuropathy pain model assessed as increase in injured paw pressure at 30 mg/kg, po after 15 mins by paw pressure test relative to non-treated control; assay type: functional; in short: as §2
# Rattus norvegicus [5] = assay: Toxicity in Sprague-Dawley rat mononeuropathy pain model assessed as effect on contralateral paw pressure at 30 mg/kg, po after 45 mins by paw pressure test; assay type: organism-based; set-up: dose 30 mg/kg, route oral; conditions: in vivo, 0.75 h
# In short: (§3)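 Same sciatic-ligation rat model, 14 days after surgery. Threshold measured on the non-operated contralateral hind paw by analgesimeter at 32 g/s; first-struggle endpoint; 250 g cut-off; pretest rats outside 40–75 g rejected. Compound given po in 10 ml/kg; readings at 15, 30 and 45 min.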
# Rattus norvegicus [6] = assay: Toxicity in Sprague-Dawley rat mononeuropathy pain model assessed as effect on contralateral paw pressure at 30 mg/kg, po after 30 mins by paw pressure test; assay type: organism-based; set-up: dose 30 mg/kg, route oral; conditions: in vivo, 0.5 h; in short: as §3
# Rattus norvegicus [7] = assay: Toxicity in Sprague-Dawley rat mononeuropathy pain model assessed as effect on contralateral paw pressure at 30 mg/kg, po after 15 mins by paw pressure test; assay type: organism-based; set-up: dose 30 mg/kg, route oral; conditions: in vivo, 0.25 h; in short: as §3
# Mus musculus [8] = assay: Antihyperalgesic activity Swiss albino mouse […] assessed as licking latency time at 30 mg/kg, po after 60 mins by hot plate test (reference value: 16.6 +/- 0.8 secs); assay type: functional
# In short: (§4)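 Hot plate at 52.5 ± 0.1 °C in non-diabetic male Swiss mice. Latency to licking of fore or hind paws was timed before dosing and every 15 min up to 60 min after oral dosing. Mice with pretest latencies below 12 s or above 18 s were excluded. Cut-off was 45 s.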
# Mus musculus [9] = assay: Antihyperalgesic activity against streptozotocin-induced hyperalgesia in Swiss albino mouse […] assessed as licking latency time at 30 mg/kg, po after 45 mins by hot plate test (reference value: 8.8 +/- 0.7 secs); assay type: functional
# Mus musculus [10] = assay: Antihyperalgesic activity Swiss albino mouse […] assessed as licking latency time at 30 mg/kg, po after 45 mins by hot plate test (reference value: 16.6 +/- 0.8 secs); assay type: functional; in short: as §4
# Mus musculus [11] = assay: Antihyperalgesic activity against streptozotocin-induced hyperalgesia in Swiss albino mouse […] assessed as licking latency time at 30 mg/kg, po after 30 mins by hot plate test (reference value: 8.8 +/- 0.7 secs); assay type: functional
# Mus musculus [12] = assay: Antihyperalgesic activity Swiss albino mouse […] assessed as licking latency time at 30 mg/kg, po after 30 mins by hot plate test (reference value: 16.6 +/- 0.8 secs); assay type: functional; in short: as §4
# Mus musculus [13] = assay: Antihyperalgesic activity against streptozotocin-induced hyperalgesia in Swiss albino mouse […] assessed as licking latency time at 30 mg/kg, po after 15 mins by hot plate test (reference value: 8.8 +/- 0.7 secs); assay type: functional
# Mus musculus [14] = assay: Antihyperalgesic activity Swiss albino mouse […] assessed as licking latency time at 30 mg/kg, po after 15 mins by hot plate test (reference value: 16.6 +/- 0.8 secs); assay type: functional; in short: as §4
# Mus musculus [15] = assay: Anxiolytic-like activity in Swiss albino mouse at 30 mg/kg, po after 30 mins by light/dark box test; assay type: functional, organism-based; set-up: dose 30 mg/kg
# In short: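 Male Swiss mice tested in a two-compartment light/dark box. Transfers between compartments and time spent in the lit side recorded. Compound given po 30 min before testing, in 10 ml/kg; flumazenil given i.p. for antagonism; 8 mice per group.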
# Mus musculus [16] = assay: Antihyperalgesic activity against streptozotocin-induced hyperalgesia in Swiss albino mouse […] assessed as licking latency time at 30 mg/kg, po after 60 mins by hot plate test (reference value: 8.8 +/- 0.7 secs); assay type: functional
# Mus musculus [17] = assay: Analgesic activity in Swiss albino mouse abdominal constriction model assessed as decrease in number of acetic acid-induced writhing at 30 to 60 mg/kg, po after 30 mins; assay type: functional, organism-based; conditions: Abdomen
# In short: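 Male Swiss albino mice (23–30 g). Compounds given po in 1% CMC vehicle 30 min before the test. Acetic acid 0.6% injected i.p. at 10 ml/kg. Stretching movements were counted for 10 min, starting 5 min after the acetic acid injection. 8–15 mice per group.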
# Mus musculus [18] = assay: Anticonvulsant activity in Swiss albino mouse […] assessed as protection against intraperitoneally administered pentylenetetrazol-induced seizures at 10 mg/kg, po after 30 mins; assay type: functional
# In short: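 Male Swiss albino mice. Compounds given po and PTZ 90 mg/kg injected 30 min later; PTZ was dissolved in 0.9% NaCl saline. Clonic generalized convulsions were recorded over 30 min. Each value is the mean of 10 mice. The methods give the PTZ route as s.c. and the table footnote gives it as ip.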
# Mus musculus [19] = assay: Anxiolytic activity in ip dosed Swiss albino mouse pain model after 30 mins by light/dark box test; assay type: functional, organism-based
# In short: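 Male Swiss albino mice were tested in a light/dark box 30 min after dosing. Read-outs were transfers between compartments and time spent in the illuminated side. Dose volume was 10 ml/kg. Results are means ± SEM of 8 mice.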
# Mus musculus [20] = assay: Anxiolytic activity in ip dosed Swiss albino mouse pain model after 30 mins by light/dark box test in presence of flumazenil; assay type: functional, organism-based
# In short: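 Light/dark box test in male Swiss albino mice, with drug given 30 min before testing and flumazenil 100 mg/kg i.p. co-administered before the test. Read-outs were transfers between compartments and time in the lit side. Results are means ± SEM of 8 mice.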
smiles,measurement,setting,value
Cc1cnn2c1n[n+]([O-])c1ccc(Cl)cc12,inhibition,Bos taurus,> 80%
same,Ki,[1],400 nM
[O-][n+]1nc2c(I)cnn2c2cc(OCc3ccccc3)ccc21,Activity,Rattus norvegicus [2],36.4 g
same,Activity,Rattus norvegicus [3],46.5 g
same,Activity,Rattus norvegicus [4],37.1 g
same,Activity,Rattus norvegicus [5],65.1 g
same,Activity,Rattus norvegicus [6],59.2 g
same,Activity,Rattus norvegicus [7],62.7 g
[O-][n+]1nc2c(I)cnn2c2cc(Cl)ccc21,Ki,[1],22.8 nM
CN(Cc1ccccc1)c1ccc2c(c1)n1ncc(I)c1n[n+]2[O-],inhibition,Bos taurus,> 80%
same,Time,Mus musculus [8],17.9 s
same,Time,Mus musculus [9],10.4 s
same,Time,Mus musculus [10],18.3 s
same,Time,Mus musculus [11],11.8 s
same,Time,Mus musculus [12],16.8 s
same,Time,Mus musculus [13],10.1 s
same,Time,Mus musculus [14],17.3 s
same,Activity,Mus musculus [15],Active
same,Ki,[1],1.02 nM
same,Time,Mus musculus [16],11.1 s
same,Activity,Mus musculus [17],inactive
same,Activity,Mus musculus [18],10%
same,Activity,Rattus norvegicus [2],28.5 g
same,Activity,Rattus norvegicus [3],26.5 g
same,Activity,Rattus norvegicus [4],29.2 g
same,Activity,Rattus norvegicus [5],60.8 g
same,Activity,Rattus norvegicus [6],62.8 g
same,Activity,Rattus norvegicus [7],61.7 g
CN1C(=O)CN=C(c2ccccc2)c2cc(Cl)ccc21,Activity,Mus musculus [19],Active
same,Activity,Mus musculus [20],inactive
[O-][n+]1nc2c(I)cnn2c2cc(NCc3ccc(Cl)cc3)ccc21,inhibition,Bos taurus,> 80%
same,Ki,[1],2.44 nM
[O-][n+]1nc2c(I)cnn2c2cc(NCCc3ccccc3)ccc21,inhibition,Bos taurus,> 80%
same,Ki,[1],14.7 nM
Ic1cnn2c1nnc1ccc(NCc3ccccc3)cc12,inhibition,Bos taurus,> 80%
same,Ki,[1],0.71 nM
